What was measured:
[1] = tested on: C=C(F)c1sc(CNCCCNc2cc(=O)c3ccccc3[nH]2)c(C)c1Br; assay: Activity of Bacillus stearothermophilus MetRS by ATP:PPi exchange assay in presence of ATP; conditions: Geobacillus stearothermophilus
[2] = tested on: C=C(F)c1sc(CNCCCNc2cc(=O)c3ccccc3[nH]2)c(C)c1Br; assay: Activity of Bacillus stearothermophilus MetRS by ATP:PPi exchange assay in presence of methionine; conditions: Geobacillus stearothermophilus
Staphylococcus aureus [3] = assay: Ratio of Kcat to Km for Staphylococcus aureus MetRS in presence of methionine
Staphylococcus aureus [4] = assay: Activity of Staphylococcus aureus MetRS by ATP:PPi exchange assay in presence of methionine
In short: (§1)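 Purified S. aureus MetRS (wild type or mutant; E. coli-expressed, ammonium sulfate cut, anion exchange) at 30 nM. ATP:PPi exchange at 30°C in 100 mM Tris-HCl pH 8.0, 5–10 mM Mg acetate, 80 mM KCl, 2.5 mM DTT, [32P]PPi plus cold PPi equal to ATP. Quenched with EDTA over 1–10 min, PEI-cellulose TLC, phosphorimager. Initial velocities versus varied ATP or methionine fit to Michaelis-Menten.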

Staphylococcus aureus [5] = assay: Activity of […] by scintillation proximity assay in presence of tRNA
Staphylococcus aureus [6] = assay: Ratio of Kcat to Km for Staphylococcus aureus MetRS in presence of ATP
In short: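 Purified recombinant S. aureus MetRS (30 nM) was assayed by ATP:PPi exchange at 30°C in Tris pH 8.0 with Mg acetate, KCl and DTT. [32P]PPi was matched to ATP, and ATP or methionine was varied. Time points from 1 to 10 min were quenched with EDTA, separated by PEI-cellulose TLC and read by phosphorimager. Initial rates were fitted to Michaelis-Menten.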

Escherichia coli [7] = assay: Activity of Escherichia coli MetRS by ATP:PPi exchange assay in presence of ATP
Homo sapiens [8] = organism: Homo sapiens; assay: Activity of human mitochondrial MetRS by ATP:PPi exchange assay in presence of ATP
Streptococcus pneumoniae [9] = assay: Activity of Streptococcus pneumoniae MetRS1 by ATP:PPi exchange assay in presence of ATP
Staphylococcus aureus [10] = assay: Ratio of Kcat to Km for Staphylococcus aureus MetRS in presence of tRNA
Escherichia coli [11] = assay: Activity of Escherichia coli MetRS by ATP:PPi exchange assay in presence of methionine
Streptococcus pneumoniae [12] = assay: Activity of Streptococcus pneumoniae MetRS1 by ATP:PPi exchange assay in presence of methionine
Homo sapiens [13] = organism: Homo sapiens; assay: Activity of human mitochondrial MetRS by ATP:PPi exchange assay in presence of methionine
Staphylococcus aureus [14] = assay: Activity of Staphylococcus aureus MetRS by ATP:PPi exchange assay in presence of ATP; in short: as §1

Sequence of Methionine--tRNA ligase (Geobacillus stearothermophilus), P23920 (P23920 whole entry): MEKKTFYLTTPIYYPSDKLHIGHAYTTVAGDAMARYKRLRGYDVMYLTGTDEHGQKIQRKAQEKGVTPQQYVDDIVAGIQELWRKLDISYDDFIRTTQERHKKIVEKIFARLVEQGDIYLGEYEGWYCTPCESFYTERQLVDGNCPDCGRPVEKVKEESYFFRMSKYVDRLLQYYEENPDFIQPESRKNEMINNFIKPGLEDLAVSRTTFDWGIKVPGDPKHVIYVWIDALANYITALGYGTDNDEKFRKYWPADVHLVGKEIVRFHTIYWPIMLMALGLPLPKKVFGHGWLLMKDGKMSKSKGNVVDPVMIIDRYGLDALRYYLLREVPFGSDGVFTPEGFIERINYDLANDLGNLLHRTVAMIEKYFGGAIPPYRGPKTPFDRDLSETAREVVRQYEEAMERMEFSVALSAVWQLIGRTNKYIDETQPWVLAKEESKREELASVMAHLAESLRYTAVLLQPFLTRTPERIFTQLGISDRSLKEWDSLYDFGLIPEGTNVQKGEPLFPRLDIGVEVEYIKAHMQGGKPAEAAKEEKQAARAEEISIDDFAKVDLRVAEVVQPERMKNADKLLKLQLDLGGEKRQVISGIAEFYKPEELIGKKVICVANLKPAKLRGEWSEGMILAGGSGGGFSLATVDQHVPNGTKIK

| Molecule | Km [1] | Km [2] | kcat/Km (Staphylococcus aureus [3]) | Km (Staphylococcus aureus [4]) | Km (Staphylococcus aureus [5]) | kcat (Staphylococcus aureus [5]) | kcat/Km (Staphylococcus aureus [6]) | Km (Escherichia coli [7]) | Km (Homo sapiens [8]) | Km (Streptococcus pneumoniae [9]) | kcat/Km (Staphylococcus aureus [10]) | Km (Escherichia coli [11]) | Km (Streptococcus pneumoniae [12]) | Km (Homo sapiens [13]) | Km (Staphylococcus aureus [14]) |
| --- | --- | --- | --- | --- | --- | --- | --- | --- | --- | --- | --- | --- | --- | --- | --- |
| Methionine--tRNA ligase (Geobacillus stearothermophilus), P23920 | 1 µM | 6 µM | – | – | – | – | – | – | – | – | – | – | – | – | – |
| C=C(F)c1sc(CNCCCNc2cc(=O)c3ccccc3[nH]2)c(C)c1Br | – | – | 0.25 µM⁻¹ s⁻¹ | 100 µM | 1 µM | 0.49 s⁻¹ | 0.05 µM⁻¹ s⁻¹ | 20 µM | 85 µM | 514 µM | 0.49 µM⁻¹ s⁻¹ | 20 µM | 53 µM | 20 µM | 500 µM |

— ChEMBL document CHEMBL1629614, “Inhibition of methionyl-tRNA synthetase by REP8839 and effects of resistance mutations on enzyme activity” (Antimicrob Agents Chemother, 2009)
